Laboratory results reported in ChEMBL document CHEMBL1124502, “Novel indolecarboxamidotetrazoles as potential antiallergy agents” (J Med Chem, 1989).

Legend:
[1] = target: T1, High affinity immunoglobulin epsilon receptor subunit alpha (Homo sapiens) (UniProt P12319); experiment: (§1) Inhibition of anti-IgE antibody-stimulated histamine release in human basophills at 10 uM; assay type: functional
T1 sequence (whole entry): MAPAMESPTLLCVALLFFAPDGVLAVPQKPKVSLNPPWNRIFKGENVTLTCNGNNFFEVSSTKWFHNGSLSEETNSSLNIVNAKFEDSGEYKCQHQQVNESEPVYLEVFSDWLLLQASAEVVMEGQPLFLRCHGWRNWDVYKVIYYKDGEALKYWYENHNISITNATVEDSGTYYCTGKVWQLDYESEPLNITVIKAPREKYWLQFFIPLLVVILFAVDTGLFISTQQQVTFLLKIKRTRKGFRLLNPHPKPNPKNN
In short: (§2)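 Human leukocytes isolated after red-cell sedimentation, washed, suspended in buffer; preincubated with compound then challenged with anti-IgE. Released histamine measured by automated fluorometric assay; percent inhibition versus undrugged anti-IgE-challenged controls.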

[2] = target: T1, High affinity immunoglobulin epsilon receptor subunit alpha (Homo sapiens); experiment: (§3) Inhibition of anti-IgE antibody-stimulated histamine release in human basophills at 33 uM; assay type: functional; in short: as §2
Homo sapiens [3] = organism: Homo sapiens; experiment: Inhibition of anti-IgE antibody stimulated histamine release in human basophils; assay type: functional
In short: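 Human leukocytes obtained after red-cell sedimentation, washed and suspended in buffer, preincubated with drug, then challenged with anti-IgE. Histamine quantified by automated fluorometric assay; percent inhibition vs nondrug anti-IgE-challenged controls. IC50 from threefold concentrations 1–100 μM.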

Homo sapiens [4] = organism: Homo sapiens; experiment: Inhibition of anti-IgE antibody stimulated histamine release in human lung; assay type: functional, organism-based
In short: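 Grossly normal human lung from lobectomy, dissected, chopped into 25–75-mg fragments, washed, held overnight in Tyrode's buffer at room temperature, rewashed. About 400 mg tissue at 37 °C in Tyrode's for 10 min, drug or vehicle added, 10 min later anti-IgE (final 3:1000), 30 min further incubation, supernatant sampled for histamine.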

Cavia porcellus [5] = organism: Cavia porcellus; experiment: Inhibition of ovalbumin stimulated histamine release in guinea pig lung
Homo sapiens [6] = organism: Homo sapiens; experiment: as §1; assay type: functional; in short: as §2
Cavia porcellus [7] = organism: Cavia porcellus; experiment: Inhibition of ovalbumin-stimulated histamine release in guinea pig lung, at 75 uM compound concentration; […]; assay type: functional
Homo sapiens [8] = organism: Homo sapiens; experiment: Inhibition of anti-IgE antibody stimulated histamine release in human lung, at 75 uM compound concentration; […]; assay type: functional
Homo sapiens [9] = organism: Homo sapiens; experiment: Inhibition of anti-IgE antibody-stimulated histamine release in human basophills at 33 uM; c = sample fluorescence interferes with the histamine assay; assay type: functional; in short: as §2
Cavia porcellus [10] = organism: Cavia porcellus; experiment: Inhibition of ovalbumin-stimulated histamine release in guinea pig lung; assay type: functional, organism-based
Homo sapiens [11] = organism: Homo sapiens; experiment: as §3; assay type: functional, organism-based; in short: as §2

| inhibition [1] | inhibition [2] | Structure (SMILES) | also measured |
| --- | --- | --- | --- |
| 18% | 45% | COc1ccc2c(c1)c(OC(C)C)c(C(=O)Nc1nn[nH]n1)n2C | – |
| 46% | 82% | COc1ccc2c(c1)c(OC(C)C)c(C(=O)Nc1nn[nH]n1)n2-c1ccccc1 | IC50 (Homo sapiens [3]): 15 µM; IC50 (Homo sapiens [4]): 16.6 µM; IC50 (Cavia porcellus [5]): 26.7 µM |
| 46% | 74% | COc1ccc2c(c1)c(OC)c(C(=O)Nc1nn[nH]n1)n2-c1ccccc1 | – |
| – | 73% | CCOc1c(C(=O)Nc2nn[nH]n2)n(-c2ccccc2)c2ccc(OC)cc12 | Inhibition (Homo sapiens [6]): 55% |
| 17% | 62% | COc1ccc2[nH]c(C(=O)Nc3nn[nH]n3)c(OC(C)C)c2c1 | – |
| 13% | 50% | COc1ccc2c(c1)c(SC(C)C)c(C(=O)Nc1nn[nH]n1)n2-c1ccccc1 | – |
| 24% | 50% | COc1ccc2c(OC(C)C)c(C(=O)Nc3nn[nH]n3)n(-c3ccccc3)c2c1 | – |
| – | < 25% | COc1cccc2c1c(OC(C)C)c(C(=O)Nc1nn[nH]n1)n2-c1ccccc1 | – |
| 16% | 49% | COc1ccc(-n2c(C(=O)Nc3nn[nH]n3)c(OC(C)C)c3cc(OC)ccc32)cc1 | – |
| – | < 25% | COc1ccc2c(c1)cc(C(=O)Nc1nn[nH]n1)n2-c1ccccc1 | – |
| 7% | 46% | CCOc1c(C(=O)Nc2nn[nH]n2)[nH]c2ccc(OC)cc12 | – |
| – | < 25% | COc1ccc2c(c1)c(O)c(C(=O)Nc1nn[nH]n1)n2-c1ccccc1 | – |
| – | < 25% | COc1ccc2c(c1)c(Oc1ccc([N+](=O)[O-])cc1)c(C(=O)Nc1nn[nH]n1)n2-c1ccccc1 | – |
| – | < 25% | COc1ccc2c(c1)c(S(C)(=O)=O)c(C(=O)Nc1nn[nH]n1)n2-c1ccccc1 | – |
| 61% | 69% | COc1ccc2c(c1)c(OC(C)C)c(C(=O)Nc1nn[nH]n1)n2Cc1ccccc1 | – |
| 43% | 84% | COc1ccc2c(c1)c(OCc1ccccc1)c(C(=O)Nc1nn[nH]n1)n2-c1ccccc1 | – |
| 20% | 66% | COc1ccc2c(c1)c(SC)c(C(=O)Nc1nn[nH]n1)n2-c1ccccc1 | – |
| – | < 25% | COc1ccc2c(c1)c(C(C)C)c(C(=O)Nc1nn[nH]n1)n2-c1ccccc1 | – |
| – | < 25% | COc1ccc(-n2c(C(=O)Nc3nn[nH]n3)c(OC(C)C)c3ccccc32)cc1 | – |
| 26% | 55% | CCOc1c(C(=O)Nc2nn[nH]n2)n(Cc2ccccc2)c2ccc(OC)cc12 | – |

Continued, compound first:

| Structure (SMILES) | inhibition [1] | inhibition [2] | also measured |
| --- | --- | --- | --- |
| CC(C)Oc1c(C(=O)Nc2nn[nH]n2)n(-c2ccccc2)c2cc(Cl)c(Cl)cc12 | 40% | 84% | – |
| COc1ccc2c(c1)c(OC(C)C)c(-c1nn[nH]n1)n2-c1ccccc1 | 25% | 37% | – |
| O=C([O-])c1cc(=O)c2c(OCC(O)COc3cccc4oc(C(=O)[O-])cc(=O)c34)cccc2o1.[Na+].[Na+] [CROMOLYN SODIUM] | – | < 25% | Inhibition (Cavia porcellus [7]): <=25%; Inhibition (Homo sapiens [8]): <=25% |
| Cc1ccc2c(c1)c(OC(C)C)c(C(=O)Nc1nn[nH]n1)n2-c1ccccc1 | – | < 25% | – |
| CC(C)Oc1c(C(=O)Nc2nn[nH]n2)n(-c2ccccc2)c2ccc(OCc3ccccc3)cc12 | 65% | 66% | – |
| O=C(Nc1nn[nH]n1)c1c(OCc2ccccc2)c2ccccc2n1-c1ccccc1 | – | < 25% | – |
| CC(C)Oc1c(C(=O)Nc2nn[nH]n2)n(-c2ccccc2)c2ccc(O)cc12 | – | < 25% | – |
| CCCCCCCCCOc1c(C(=O)Nc2nn[nH]n2)n(-c2ccccc2)c2ccc(OC)cc12 | – | – | inhibition (Homo sapiens [9]): Sample fluorescence interferes with histamine assay |
| CC(C)Oc1c(C(=O)Nc2nn[nH]n2)n(-c2ccccc2)c2ccc(Cl)cc12 | 18% | 72% | – |
| COc1ccc2c(c1)c1oc(C(=O)Nc3nnn[nH]3)c(OC)c1n2-c1ccccc1.NC(N)=NCCC[C@H](N)C(=O)O | – | – | IC50 (Cavia porcellus [10]): 13.4 µM; IC50 (Homo sapiens [11]): 8.5 µM |
| CC(C)Oc1c(C(=O)Nc2nn[nH]n2)n(-c2ccccc2)c2ccccc12 | – | < 25% | – |
| CC(C)Oc1c(C(=O)Nc2nn[nH]n2)n(-c2ccccc2)c2ccc(Br)cc12 | 7% | 33% | – |
| COc1ccc2c(c1)c(Sc1ccccc1)c(C(=O)Nc1nn[nH]n1)n2-c1ccccc1 | 30% | 82% | – |
| CCCc1c2oc(C(=O)O)cc(=O)c2cc2c(=O)cc(C(=O)O)n(CC)c12 [NEDOCROMIL] | – | < 25% | Inhibition (Cavia porcellus [7]): <=25%; Inhibition (Homo sapiens [8]): <=25% |
